# Compounds with a hit are over-represented: about 1.9% of the library has one in this group of screens.
# Rce1 inh – blocks yeast Ras-converting enzyme; 0.27% of 290,000 active; yeast membranes, quenched prenylated peptide cleavage fluorescence; Q03530; calls only;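 active = fall in fluorescence gain of 50% or more versus controls, with final raw signal at or below 3038400; inconclusive = same 50% fall but final raw signal above 3038400; inactive = fall in fluorescence gain under 50%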;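 also: plate controls were neutral control wells for no effect and wells lacking membranes for full effect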
# Target sequence (Q03530 whole entry, looked up): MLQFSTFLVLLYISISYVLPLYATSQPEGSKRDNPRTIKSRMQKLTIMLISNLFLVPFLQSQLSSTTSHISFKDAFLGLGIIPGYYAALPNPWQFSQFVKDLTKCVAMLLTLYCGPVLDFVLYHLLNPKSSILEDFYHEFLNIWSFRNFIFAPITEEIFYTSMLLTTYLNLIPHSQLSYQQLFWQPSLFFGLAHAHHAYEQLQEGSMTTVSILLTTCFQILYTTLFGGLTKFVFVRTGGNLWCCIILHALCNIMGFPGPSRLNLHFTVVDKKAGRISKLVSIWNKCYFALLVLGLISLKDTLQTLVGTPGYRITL
# KLK7 zymogen act – proKLK7 (human) activation, primary screen; P49862; purified proKLK7, EDANS-DABCYL substrate fluorescence; 100% is mature enzyme control, 0% vehicle; activation, % at 7 µM; 0.9% of 370,000 active;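 active = activation above the mean of all tested compounds plus 3 SD, computed per campaign excluding outliers beyond control limits, cut at about 13% in these data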
# Target sequence (P49862 whole entry, looked up): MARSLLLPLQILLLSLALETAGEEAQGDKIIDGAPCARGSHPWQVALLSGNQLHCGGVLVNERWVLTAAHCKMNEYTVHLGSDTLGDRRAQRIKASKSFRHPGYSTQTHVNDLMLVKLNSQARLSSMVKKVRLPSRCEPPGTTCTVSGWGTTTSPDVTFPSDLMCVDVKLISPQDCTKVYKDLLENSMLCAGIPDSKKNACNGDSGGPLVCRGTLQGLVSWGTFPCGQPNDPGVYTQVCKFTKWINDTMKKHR
# T cell modulator – modulates CD8 T cell binding to vesicles; 2C CD8+ T cell-vesicle binding, flow cytometry; active compounds read low; response (vesicle binding), % at 7 µM; 0.068% of 330,000 active; AID 2052;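 active = response, share of CD8 T cells binding vesicles, and their 90th percentile fluorescence all below set limits, cut at about 80% in these data, passing the limit was not always enough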;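 also: values below 100% mean blocked vesicle binding to the CD8+ T cells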
#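 Benchmarks: naked versus QL9-loaded vesicles / Assay system: purified 2C TCR transgenic mouse naive CD8+ T cells / Technique: high-throughput flow cytometry with anti-B7-1 and anti-CD8 staining / Timing: Cell–vesicle co-incubation 1.5 h at 37 °C, staining 20 min on ice / Read-out: percent CD8+ FL2 mean versus row control / Probe or stimulus: QL9-loaded Drosophila micro-vesicles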
# V-ATPase pHluor – yeast V-ATPase proton transport regulation by pHLuorin. S. cerevisiae, pHLuorin cytosolic pH fluorescence. response, % at 10 µM. 0.37% of 350,000 active; in the data active = response mostly above about 7.3%, no sharp cut-off; inactive = mostly below about 5.4%; also: actives read high
# beta cell repl – induces beta-cell replication in MIN6 cells. MIN6 cells proliferation, ATPlite luminescence, 48 h; cells starved in 0.2% serum; 100% = growth in 10% serum. proliferation, % at 10 µM. 0.29% of 330,000 active. AID 2380;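 active = compounds whose signal lies at least 3.5 SD above the mean of all wells on their plate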;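 also: 0% = DMSO-treated cells in low-serum medium and 100% = 10% serum control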
# Yeast superoxide – yeast age-related superoxide inhibition as caloric restriction mimetic. S. cerevisiae aged cells, superoxide DHE fluorescence; active compounds read low. superoxide response (% of plate mean), % at 10 µM. 0.18% of 330,000 active;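 active = superoxide response under a set limit, about three screen SD below normal, cut at about 65% in these data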;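 also: yeast aged for seven days with compound at 30 °C before DHE staining; 100% = average MFI of all compound-treated wells on the plate with controls excluded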
# KLK7 act conf – confirmation of human kallikrein-7 zymogen activators; shares compounds with KLK7 zymogen act; purified proKLK7, EDANS-DABCYL substrate fluorescence; scaled: vehicle 0, mature enzyme 100; activation, % at 7 µM; 68% of 3,200 active;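 active = activation, as change over the incubation, above the mean of all tested compounds plus 3 SD, cut at about 13% in these data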
# EDANS interfere – fluorescence interference counter-screen for KLK7 activators. shares compounds with KLK7 zymogen act. activation, % at 7 µM. EDANS-DABCYL substrate fluorescence interference, no enzyme, 4 h; solvent 0%, active enzyme control 100%. 80% of 3,200 active;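 active = activation above the all-compound mean plus 3 SD, ignoring values outside control-based bounds, cut at about 4.8% in these data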;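 also: value is the 4 h activation minus the activation read at time zero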
# K7 EDANS ctr – counter-screen for kallikrein-7 activators: EDANS-DABCYL interference, dose response | shares compounds with KLK7 zymogen act | EDANS-DABCYL peptide fluorescence interference, no enzyme | EC50, µM | 20% of 250 active;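 active = compounds that raise the fluorescence signal in this interference counterscreen, with EC50 at or below 10 µM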;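 also: intact quenched peptide substrate alone read at 355 nm excitation and 520 nm emission; signal is fluorescence gain from T0 to T4 after four hours at room temperature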
# * marks the source's active call; other numbers are inactive results; i = inactive; ? = inconclusive; . = no result shown.
SMILES,Rce1 inh,KLK7 zymogen act,T cell modulator,V-ATPase pHluor,beta cell repl,Yeast superoxide,KLK7 act conf,EDANS interfere,others
Cc1cc(O)c(S(=O)(=O)c2ccccc2)c(C)c1NS(=O)(=O)c1ccccc1,i,0,43,1,-6,103,.,.,
CCCNC(=O)C1(C)CCCN(C(=O)c2cc(F)cc(F)c2)C1 (stereo unspecified),.,0,.,.,.,.,.,.,
O=C(O)c1cc(-c2ccccc2)nc2nc(N3CCCCC3)sc12,i,16*,623,.,-4,97,44*,41*,
CCOC(=O)C1=C(CSc2nc(-c3ccccc3)ccc2C#N)OC(N)=C(C#N)C1c1cccnc1 (stereo unspecified),i,382*,434,1,-4,110,384*,347*,
NC(=O)c1cc2ccccc2oc1=NCc1ccccc1,i,2,372,-10,-1,100,.,.,
CCSc1nnc(NC(=O)c2cccc(S(=O)(=O)N(C)c3ccccc3)c2)s1,i,0,185,-1,3,96,.,.,
CC1CCN(C(=O)COC(=O)c2ccc(N3CCCC3=O)cc2)CC1,.,0,154,0,-1,105,.,.,
CCN(C(=O)COC(=O)c1ccccc1NCCO)C1CCS(=O)(=O)C1 (stereo unspecified),i,25*,170,1,0,88,32*,35*,
COC(=O)Cn1c2ccccc2c(=O)n1C(C)CBr (stereo unspecified),.,67*,.,.,.,.,62*,55*,
COc1ccc(OC)c(/C=N/NC(=O)c2ccncc2)c1,i,41*,138,-1,1,98,41*,39*,
Cc1cc(NC(=O)CSc2nnc(CNC(=O)c3ccc(F)cc3)o2)no1,i,0,187,-4,7,83,.,.,
O=C(NCC1COCCO1)C1CCN(S(=O)(=O)c2cccs2)CC1 (stereo unspecified),.,0,.,.,.,.,.,.,
CCNC(=S)NNC(=O)c1cnccn1,.,0,.,.,.,.,.,.,
Nc1c(Cl)cc(Cl)cc1C(=O)OCC(=O)N1CCCC1=O,i,.,931,2,0,83,.,.,
Nc1ccc2nc(-c3cccs3)[nH]c2c1,i,73*,268,1,-3,94,67*,69*,
COc1cc2oc(=O)cc(CN3CCCCCCC3)c2cc1Cl,.,3,.,.,.,.,.,.,
O=C1c2ccccc2-c2n[nH]c3cccc1c23,.,63*,.,2,4,.,74*,75*,
O=Cc1c(SCCO)nc2ccccn2c1=O,i,31*,494,3,-3,102,23*,24*,
COc1ccc(-c2cc3ccc(OCC(C)=O)cc3oc2=O)cc1OC,i,0,399,-5,-2,89,.,.,
COC(=O)[C@]12C[C@H](CC(=O)NCC34CC5CC(CC(C5)C3)C4)C(=O)N(CCc3ccc(OC)c(OC)c3)C1=C[C@H](COCc1ccccc1)O[C@@H]2C,.,1,.,.,.,.,.,.,
CN(C)S(=O)(=O)c1ccc(-c2csc(-c3cccnc3)n2)cc1,.,0,392,-4,0,101,.,.,
CCCCN1CC(COCc2ccccc2)Oc2cccc(Sc3ccc(OC)c(OC)c3)c2S1(=O)=O (stereo unspecified),.,0,.,.,.,.,.,.,
COCCOC(=O)c1c(C)oc2ccc(NS(=O)(=O)c3ccc(C)cc3)cc12,i,0,160,0,-2,117,.,.,
O=c1nc(-c2ccccc2)c2cc(Cl)ccc2[nH]1,i,14*,190,-6,-2,133,29*,28*,
Cc1ccc(NC(=O)CCC(=O)NNC(=O)c2ccccc2)c(C)c1,i,0,342,0,-2,94,.,.,
SMILES,Rce1 inh,KLK7 zymogen act,T cell modulator,V-ATPase pHluor,beta cell repl,Yeast superoxide,KLK7 act conf,EDANS interfere,others
CCc1cc2c(=O)c(-c3nc4ccccc4n3C)coc2c(CN2CCC(C)CC2)c1O,i,5,.,-2,-3,.,.,.,
COc1cccc(NC(=O)CSc2nc3c(sc4ccccc43)c(=O)n2CCN(C)C)c1,i,14*,339,3,-2,111,3,4,
Cc1ccc(CNC(=O)CNS(=O)(=O)c2ccc(Br)s2)cc1,i,0,242,-2,2,113,.,.,
CCN1CCN(c2cc3c(nn2)Oc2ccccc2N3C)CC1,i,61*,224,9,-2,113,70*,67*,
CC1CCN(Cc2nnc(-c3cccc(Br)c3)o2)CC1,i,0,.,-2,-4,100,.,.,
COCCCn1c(=N)c(C(=O)NC2CCCCC2)cc2c(=O)n3ccccc3nc21,i,150*,179,-5,3,91,4,-3,
CCN(C(=O)CSc1nnc(COc2ccccc2F)n1N)c1c(N)n(Cc2ccccc2)c(=O)[nH]c1=O,.,0,.,-2,.,.,.,.,
Cc1coc2c(C)c3oc(=O)c(CCC(=O)N[C@H](C(=O)O)C(C)C)c(C)c3cc12,.,16*,.,.,.,.,8,10*,
COC(=O)c1cc(C)oc1C,.,-1,.,.,.,.,.,.,
Cc1oc2cc(OCC(=O)O)ccc2c(=O)c1Oc1ccccc1,.,-1,258,5,-4,97,.,.,
CCc1nn(CC(=O)NCCN2CCOCC2)c(=O)c2cc3c(OC)cccc3n12,i,27*,159,-5,1,88,19*,28*,
COc1ccc(C(=O)n2cc(C(=O)c3cc(C)ccc3O)cn2)cc1,i,0,329,0,0,100,.,.,
CCN(CC)Cc1c(O)ccc2cc(-c3nc4ccccc4n3C)c(=O)oc12,i,52*,305,-84,-1,104,73*,76*,
O=C(Nc1c(-c2ccc(F)cc2)nc2ncccn12)c1ccc(F)cc1,.,11,.,.,.,.,.,.,
CCCCn1c(=NC(=O)c2ccco2)c(C(=O)OCC)cc2c(=O)n3ccccc3nc21,i,50*,478,5,4,94,21*,21*,
Nc1ccc2nc(-c3ccc(N)c(Cl)c3)[nH]c2c1,i,77*,182,-10,-5,95,68*,72*,
CN1CCN(S(=O)(=O)c2cccc(C(=O)Nc3sc4c(c3-c3nc5ccccc5[nH]3)CCCC4)c2)CC1,i,50*,172,-2,0,95,-4,12*,
Nc1ccc2nc(-c3cccnc3)[nH]c2c1,i,0,306,-1,-3,106,.,.,

# Screens deposited in PubChem by several laboratories.
